In experiment [1] the target is T1, 5-hydroxytryptamine receptor 6 (Homo sapiens, UniProt P50406). Briefly: Antagonist activity at 5-HT6 receptor (unknown origin). In a few lines: (§1)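 Human 5-HT6R in HEK cells under a tetracycline-inducible T-REx promoter, induced with 1 µg/mL tetracycline the day before. Cells in HBSS/5 mM HEPES pH 7.4, 0.05% BSA and IBMX, about 4000 per well. IC50 from 4-parameter fit, in duplicate. Ki by Cheng-Prusoff using 5-HT EC50 measured alongside.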

The target in experiment [2] is T1, 5-hydroxytryptamine receptor 6. Briefly: Antagonist activity at recombinant human 5-HT6 receptor expressed in HEK293 cells assessed as 5-HT-induced intracellular cAMP production after 30 mins. Format: functional, cell-based. In a few lines: as §1
For experiment [3] the target is unchanged. As to the kind of experiment: Displacement of [3H]-lysergic acid diethylamide from human 5-HT6 receptor expressed in HEK293 cell membranes after 3.5 hrs.
For experiment [4] the target is unchanged. Briefly: Partial agonist activity at recombinant human 5-HT6 receptor expressed in HEK293 cells assessed as induction of intracellular cAMP production after 30 mins. Format: functional, cell-based. For orientation: Cyclic AMP is a second messenger, typically raised through Gs and lowered through Gi signalling.

As usually defined, the IC50 is the concentration needed to halve the response being measured. A lower IC50 goes with greater potency. One may read the Ki as a measure of affinity in units of concentration, obtained from inhibition or displacement.

T1 sequence (P50406 whole entry): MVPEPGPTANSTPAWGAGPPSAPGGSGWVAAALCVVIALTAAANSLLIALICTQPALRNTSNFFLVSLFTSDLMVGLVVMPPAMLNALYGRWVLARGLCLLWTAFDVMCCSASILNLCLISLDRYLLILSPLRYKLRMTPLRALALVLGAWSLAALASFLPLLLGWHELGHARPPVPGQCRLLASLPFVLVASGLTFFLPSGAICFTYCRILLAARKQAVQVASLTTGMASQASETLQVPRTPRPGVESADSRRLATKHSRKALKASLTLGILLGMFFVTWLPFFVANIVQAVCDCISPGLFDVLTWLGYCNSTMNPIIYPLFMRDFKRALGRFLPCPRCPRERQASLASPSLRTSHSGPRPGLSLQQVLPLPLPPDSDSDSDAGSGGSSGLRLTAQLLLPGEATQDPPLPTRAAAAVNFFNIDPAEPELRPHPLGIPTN

For `CCNc1cc(N2CCNCC2)ccc1S(=O)(=O)c1ccccc1`, the IC50 in experiment [1] was found to be 2.7 nM.
For `CN(C)c1ccccc1S(=O)(=O)c1ccccc1`, the Ki in experiment [2] came to 2040 nM.
In experiment [3], `Cc1cc(N2CCNCC2)c2c(c1)N(S(=O)(=O)c1ccccc1Cl)CCO2` came in with a Ki of 0.2 nM.
On to `CN(C)c1cc(N2CCNCC2)ccc1S(=O)(=O)c1ccccc1`, for which, in experiment [2], the Ki is 30.1 nM. In experiment [4], the Activity is 17%.
On to `Nc1ccc(S(=O)(=O)c2ccc(N)cc2)cc1` [DAPSONE], for which the Ki in experiment [2] was 183 nM.
Still for that read-out and setting: with `Nc1cc(N2CCNCC2)ccc1S(=O)(=O)c1ccccc1` the figure was 1.65 nM; with `Nc1ccc(S(=O)(=O)c2ccc(N)c(N)c2)cc1`, 564 nM; with `O=S(=O)(c1ccccc1)c1ccc(N2CCNCC2)cc1`, 10.8 nM.
The same measure, in the same setting: the value for `CNc1ccccc1S(=O)(=O)c1ccccc1` was 24.3 nM; that for `Nc1ccccc1S(=O)(=O)c1ccccc1` was 491 nM; that for `CNc1cc(-c2ccccc2)ccc1S(=O)(=O)c1ccccc1` was 153 nM.
Same read-out and setting: the value for `CNc1cc(-c2cccnc2)ccc1S(=O)(=O)c1ccccc1` was 48.3 nM.
Take `COc1ccccc1S(=O)(=O)c1ccccc1`: the Ki in experiment [2] amounted to 866 nM.
Still for that read-out and setting: the value for `CC(=O)Nc1cc(N2CCNCC2)ccc1S(=O)(=O)c1ccccc1` was 8.3 nM.
On to `O=S(=O)(c1ccccc1)c1ccccc1` [(PHENYLSULFONYL)BENZENE], for which, in experiment [2], the Ki came out at 1600 nM.

(Values after ChEMBL document CHEMBL2413055, “Synthesis of substituted diphenyl sulfones and their structure-activity relationship with the antagonism of 5-НТ6 receptors” (Bioorg Med Chem, 2013).)
